One data set deals with FGF signaling. Nature of the data set: FGF reporter activation in Tg. It counts as in vivo, zebrafish. As to conditions: for in vivo FGF hyperactivation activity (in words): Tg(dusp6:EGFP)pt6 embryos, SAR statement relative to 1. Put shortly: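 Compound was added from 100X DMSO stocks (1% DMSO final). Time course was imaged hourly for 6 h; dose-response was read at 5 h. Embryos were anaesthetised with MS222 (40 μg/ml) and imaged at 4X (488/525 nm).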

In the next data set the test system is zebrafish embryos. Nature of the data set: Hatching study in zebrafish embryos. It is filed as in vivo. Particulars: 6 hour exposure followed by washout; for embryos hatched (in words): exposure at their EC50 (1: 10 μM, 7: 5 μM).
Data set [1] deals with Recombinant His-tagged Dusp6. Nature of the data set: In vitro OMFP phosphatase assay, ERK2 induced activation of DUSP6. It counts as biochemical. Particulars: 100 μM compound, with recombinant ERK2, OMFP substrate. In short, it runs like this: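 Recombinant His-tagged Dusp6 (250 ng), expressed in bacteria, was preincubated with 100 μM test compound. Recombinant ERK2 (210 ng) was added, then OMFP substrate (100 μM). Fluorescence (485/525 nm) was read every 10 min for 1 h at room temperature. Percent inhibition was taken at 10 min, within the linear range, from three independent experiments (mean ± SD). Vanadate was the positive control; one-way ANOVA with Tukey post hoc test.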

Another data set addresses T1, human c-Myc-DUSP1 (Homo sapiens, UniProt P28562).
T1 sequence (P28562 1-367): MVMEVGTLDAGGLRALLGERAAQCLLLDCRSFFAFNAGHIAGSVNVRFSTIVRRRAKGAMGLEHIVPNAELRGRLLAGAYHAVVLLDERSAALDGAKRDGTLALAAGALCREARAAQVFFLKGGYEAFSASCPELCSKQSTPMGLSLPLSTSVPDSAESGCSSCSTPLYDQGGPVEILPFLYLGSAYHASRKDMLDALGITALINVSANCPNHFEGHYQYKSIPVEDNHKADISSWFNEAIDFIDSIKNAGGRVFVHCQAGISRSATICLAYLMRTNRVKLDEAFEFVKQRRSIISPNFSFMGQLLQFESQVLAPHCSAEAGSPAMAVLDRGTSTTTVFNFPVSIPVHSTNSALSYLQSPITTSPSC
Nature of the data set: Chemical complementation assay for DUSP1. It is filed as cell-based. Put shortly:
(§1)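 Human c-Myc-tagged DUSP1 (in pcDNA3.1) or DUSP6 (in pSG5) transfected into HeLa cells, which were grown in DMEM with 10% FBS at 37 °C and 5% CO2. At 48 h, quadruplicate wells got a 15 min treatment with ten two-fold dilutions, then TPA (500 ng/ml) for 15 min. Cells were immunostained for pERK and c-Myc. IC50 came from a four-parameter logistic fit of KS values versus concentration.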

The test system of another data set is DUSP. As to conditions: bacterially produced recombinant protein, no ERK; cited from earlier work.
A further data set has as its target T2, human c-Myc-DUSP6 (Homo sapiens, UniProt Q16828).
T2 sequence (Q16828 1-381): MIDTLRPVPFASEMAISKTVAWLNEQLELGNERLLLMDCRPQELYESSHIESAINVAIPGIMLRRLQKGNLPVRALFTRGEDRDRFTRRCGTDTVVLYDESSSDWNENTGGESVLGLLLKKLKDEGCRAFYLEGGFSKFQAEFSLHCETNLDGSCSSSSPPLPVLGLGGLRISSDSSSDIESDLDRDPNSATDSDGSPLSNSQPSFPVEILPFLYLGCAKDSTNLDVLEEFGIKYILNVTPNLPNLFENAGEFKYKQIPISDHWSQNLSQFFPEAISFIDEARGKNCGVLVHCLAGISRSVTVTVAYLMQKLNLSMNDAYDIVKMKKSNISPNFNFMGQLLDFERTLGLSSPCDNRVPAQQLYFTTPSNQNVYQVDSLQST
Nature of the data set: Chemical complementation assay for DUSP6. It counts as cell-based. In short, it runs like this: as §1

The subject of the next data set is EA.hy926 cells. Nature of the data set: Cytotoxicity in cultured EA.hy926 cells. It is filed as cell-based. As to conditions: six hours, concentrations up to 50 μM. In short, it runs like this:
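EA.hy926 endothelial hybridoma cells were kept in DMEM with 10% FBS and 2 mM glutamine, plated at 10,000/well and allowed to attach overnight. They were exposed for 6 h to five-point 1/3 dilution gradients, with phenylarsine oxide as positive control. Live cells were stained with propidium iodide (1 μg/ml) and Hoechst 33342 (10 μg/ml), then imaged. Scored per field: nuclei count, nuclear condensation, % PI-positive cells.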

The mark [2] stands for this setting: HeLa chemical complementation assay.

Entries after “also recorded” stand apart in the source; their conditions may differ.

What is called IC50 is the point on the concentration scale where inhibition reaches its midpoint. A low value points to higher potency.

For `O=C1C(=Cc2ccccc2)C(Nc2ccccc2)c2ccccc21` (stereo not shown) [Compound 4], the “in vivo FGF hyperactivation activity (in words)” value in the data set on FGF signaling is listed as “abolished activity”.

In the case of `O=C1/C(=C/c2ccccc2)C(N2CCOCC2)c2ccccc21` (stereo not shown) [Compound 7], the “in vivo FGF hyperactivation activity (in words)” value in the data set on FGF signaling is recorded as “maximal activity”. In addition, the “embryos hatched (in words)” value with zebrafish embryos was “no embryos hatched”. Further, the “suppression of ERK-stimulated activation of DUSP6 (in words)” value (“suppression” below) in data set [1] is on record as “significantly suppressed activation of DUSP6”.

`O=C1/C(=C/c2ccccc2)C(NC2CCCCC2)c2ccccc21` (stereo not shown) [Compound 1, (E)-2-benzylidene-3-(cyclohexylamino)-2,3-dihydro-1H-inden-1-one]: the results for the IC50 at human c-Myc-DUSP1 and at human c-Myc-DUSP6 were 8 ± 0.6 µM and 13.3 ± 1.8 µM, respectively. In the data set with DUSP, the “antiphosphatase activity in traditional biochemical assay (in words)” value is given as “lacked antiphosphatase activity”. In the data set with FGF signaling (20 μM, 24 hpf embryos, stable for an additional hour), the “time at which GFP expression reached a maximum” value stood at 5 h. Further, in the data set on FGF signaling (5 hour time point, declined at higher concentrations), the “concentration of maximal FGF reporter activation” value is 20 µM. The “embryos hatched (in words)” value in the data set with zebrafish embryos was “no embryos hatched”. For the same molecule, the “suppression” value in data set [1] is “significantly suppressed activation of DUSP6”.

Take `O=C1/C(=C/c2ccccc2)C(NC2CCCCC2)c2cc(Br)ccc21` (stereo not shown) [Compound 19]: the “in vivo FGF hyperactivation activity (in words)” value in the data set with FGF signaling is “tolerated”. Moreover, in the data set on EA.hy926 cells, the “cellular toxicity (in words)” value is “devoid of cellular toxicity”. In addition, the “embryos hatched by 56 hpf” value in the data set on zebrafish embryos (20 μM (two times the EC50 for FGF activation)) was determined as 100%. Besides, the “suppression” value in data set [1] is listed as “significantly suppressed activation of DUSP6”.

Take `O=C1C(=Cc2ccc(Cl)c(Cl)c2)C(NC2CCCCC2)c2ccccc21` (stereo not shown) [Compound 16]: the “in vivo FGF hyperactivation activity (in words)” value with FGF signaling was “did not substantially change activity compared to 1”.

For `O=C1C(=Cc2ccc(Cl)cc2)C(NC2CCCCC2)c2ccccc21` (stereo not shown) [Compound 15], the “in vivo FGF hyperactivation activity (in words)” value with FGF signaling was “did not substantially change activity compared to 1”.

On to `OC1C(=Cc2ccccc2)C(NC2CCCCC2)c2ccccc21` (stereo not shown) [Compound 31, 2-benzylidene-3-cyclohexylaminoindan-1-ol], for which the “in vivo FGF hyperactivation activity (in words)” value in the data set on FGF signaling is “abolished activity”. Also, in data set [1], the “suppression” value is “insignificant”.

`COc1ccc(/C=C2/C(=O)c3ccccc3C2N2CCOCC2)cc1` (stereo not shown) [Compound 24]: the “DUSP1 inhibition in mammalian cells (in words)” value on human c-Myc-DUSP1 (setting [2]) is listed as “lacked antiphosphatase activity”. Further, the “in vivo FGF hyperactivation activity (in words)” value in the data set on FGF signaling was “inactive; also recorded: abolished the activity”. At human c-Myc-DUSP6 (setting [2]), the “DUSP6 inhibition in mammalian cells (in words)” value is given as “lacked antiphosphatase activity”.

The values above are taken from paper PMC4118675 (Chembiochem : a European journal of chemical biology, 2014).
